Reference: ChEMBL document CHEMBL1125209, “Boc-CCK-4 derivatives containing side-chain ureas as potent and selective CCK-a receptor agonists” (J Med Chem, 1991)
pEC50, pIC50: −log10 of the molar value. *1 amine or outer side, *2 acyl side, *3 side chain or, on linkers, in order; H or OH if unused. Where a SMILES comes first, the peptide text is derived from it. Side-chain parts run from the residue outwards. [ ]: non-standard residue; d: D form. The star is where a group is joined. NH(2-CF3-phenyl) = FC(F)(F)c1ccccc1N*; NH(1-naphthyl) = c1ccc2c(N*)cccc2c1; NH(2,6-Me2-phenyl) = Cc1cccc(C)c1N*; NHPh(4-CF3) = FC(F)(F)c1ccc(N*)cc1; NH(3-Cl-phenyl) = Clc1cccc(N*)c1; NH(4-Cl-phenyl) = Clc1ccc(N*)cc1; hCit = NC(=O)NCCCC[C@H](N)C(=O)O; NH(4-Me-phenyl) = Cc1ccc(N*)cc1; NH(2-Me-phenyl) = Cc1ccccc1N*; X3 = O=[N+]([O-])c1ccccc1N*; hLys = NCCCCC[C@H](N)C(=O)O; NH(2-ClPh) = Clc1ccccc1N*; X9 = FC(F)(F)c1cccc(N*)c1; Orn = NCCC[C@H](N)C(=O)O; βNA = c1ccc2cc(N*)ccc2c1; 2Abz = Nc1ccccc1C(=O)O; Boc = CC(C)(C)OC(=O)*; NHcHex = C1CCC(N*)CC1; CO = O=C([*:1])[*:2]; NHBn = c1ccc(CN*)cc1; X2 = CC(C)c1ccccc1N*; NHtBu = CC(C)(C)N*; X10 = Brc1ccccc1N*; X5 = Cc1cccc(N*)c1; X6 = COc1ccccc1N*

How the values were obtained:
Cavia porcellus [1] = species on record: Cavia porcellus; assay: Effective concentration for hydrolysis of phosphoinositide in guinea pig pancreatic Acini; format: functional
Procedure, shortened: (§1)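 Guinea pig pancreatic acini, phosphoinositide hydrolysis. […] Efficacy is expressed as % of the maximal response elicited by CCK-8. Each determination was run in duplicate with <5% sample variability. Means ±SE are given for three or more determinations.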

Cavia porcellus [2] = species on record: Cavia porcellus; assay: The compound was tested for effective concentration for amylase release in guinea pig pancreatic Acini; format: functional
Procedure, shortened: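 Amylase release from guinea pig pancreatic acini. […] Each determination was run in duplicate with <5% sample variability. Means ±SE are given where there were three or more determinations.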

Cavia porcellus [3] = species on record: Cavia porcellus; assay: Percentage response in phosphoinositide hydrolysis relative to maximal response elicited by CCK-8 in guinea pig pancreatic acini; format: functional; procedure, shortened: as §1
[4] = Selectivity ratio of IC50 measured in guinea pig cortex to that of IC50 for guinea pig pancreas; details: Cavia porcellus
[5] = biological target: T1, Cholecystokinin receptor type A (Cavia porcellus, UniProt Q63931); assay: Binding affinity for Cholecystokinin type A receptor in guinea pig pancreas by using [125I]BH-CCK-8 as radioligand
T1 sequence (Q63931 whole entry): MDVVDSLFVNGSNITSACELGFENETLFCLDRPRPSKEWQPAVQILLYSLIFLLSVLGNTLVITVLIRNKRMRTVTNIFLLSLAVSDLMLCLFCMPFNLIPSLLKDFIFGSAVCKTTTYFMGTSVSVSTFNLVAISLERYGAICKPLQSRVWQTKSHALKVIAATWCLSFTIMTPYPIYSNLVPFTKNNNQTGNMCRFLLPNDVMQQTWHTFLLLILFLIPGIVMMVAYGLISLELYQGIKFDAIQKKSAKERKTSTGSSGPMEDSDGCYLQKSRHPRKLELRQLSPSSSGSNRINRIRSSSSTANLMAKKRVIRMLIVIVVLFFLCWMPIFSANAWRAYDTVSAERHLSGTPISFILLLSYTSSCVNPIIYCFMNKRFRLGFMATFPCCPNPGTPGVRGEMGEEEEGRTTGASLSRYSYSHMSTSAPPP

Row | SMILES | pEC50 (Cavia porcellus [1]) | pEC50 (Cavia porcellus [2]) | Max response (Cavia porcellus [3]) | Selectivity [4] | pIC50 [5]
1 | CC(C)(C)OC(=O)N[C@@H](Cc1c[nH]c2ccccc12)C(=O)N[C@@H](CCCCNC(=O)Nc1cccc2ccccc12)C(=O)N[C@@H](CC(=O)O)C(=O)N[C@@H](Cc1ccccc1)C(N)=O (Boc-WK([CO-NH(1-naphthyl)])DF-NH2) | 7.85 | 8.80 | 103% | 690 | 7.80
2 | CC(C)(C)NC(=O)NCCCC[C@H](NC(=O)[C@H](Cc1c[nH]c2ccccc12)NC(=O)OC(C)(C)C)C(=O)N[C@@H](CC(=O)O)C(=O)N[C@@H](Cc1ccccc1)C(N)=O (Boc-WK([CO-NHtBu])DF-NH2) | 6.48 | 7.38 | 73% | 33 | 6.77
3 | Cc1ccc(NC(=O)NCCCC[C@H](NC(=O)[C@H](Cc2c[nH]c3ccccc23)NC(=O)OC(C)(C)C)C(=O)N[C@@H](CC(=O)O)C(=O)N[C@@H](Cc2ccccc2)C(N)=O)cc1 (Boc-WK([CO-NH(4-Me-phenyl)])DF-NH2) | 6.85 | – | 91% | – | –
4 | CC(C)(C)OC(=O)N[C@@H](Cc1c[nH]c2ccccc12)C(=O)N[C@@H](CCCCNC(=O)NCc1ccccc1)C(=O)N[C@@H](CC(=O)O)C(=O)N[C@@H](Cc1ccccc1)C(N)=O (Boc-WK([CO-NHBn])DF-NH2) | – | – | – | – | 6.64
5 | CSCC[C@H](NC(=O)[C@H](Cc1ccc(OS(=O)(=O)O)cc1)NC(=O)[C@@H](N)CC(=O)O)C(=O)NCC(=O)N[C@@H](Cc1c[nH]c2ccccc12)C(=O)N[C@@H](CCSC)C(=O)N[C@@H](CC(=O)O)C(=O)N[C@@H](Cc1ccccc1)C(N)=O [SINCALIDE] | 8.92 | 9.33 | – | – | –
6 | CC(C)(C)OC(=O)N[C@@H](Cc1c[nH]c2ccccc12)C(=O)N[C@@H](CCCCNC(=O)NC1CCCCC1)C(=O)N[C@@H](CC(=O)O)C(=O)N[C@@H](Cc1ccccc1)C(N)=O (Boc-WK([CO-NHcHex])DF-NH2) | 7.26 | 8.38 | 97% | – | –
7 | CC(C)(C)OC(=O)N[C@@H](Cc1c[nH]c2ccccc12)C(=O)N[C@@H](CCCCNC(=O)Nc1cccc(C(F)(F)F)c1)C(=O)N[C@@H](CC(=O)O)C(=O)N[C@@H](Cc1ccccc1)C(N)=O (Boc-WK([CO-X9])DF-NH2) | – | – | – | – | 7.23
8 | Cc1ccccc1NC(=O)NCCCC[C@H](NC(=O)[C@H](Cc1c[nH]c2ccccc12)NC(=O)OC(C)(C)C)C(=O)N[C@@H](CC(=O)O)C(=O)N[C@@H](Cc1ccccc1)C(N)=O (Boc-WK([CO-NH(2-Me-phenyl)])DF-NH2) | 7.92 | – | 101% | – | –
9 | CC(C)(C)OC(=O)N[C@@H](Cc1c[nH]c2ccccc12)C(=O)N[C@@H](CCCCNC(=O)Nc1ccc2ccccc2c1)C(=O)N[C@@H](CC(=O)O)C(=O)N[C@@H](Cc1ccccc1)C(N)=O (Boc-WK([CO-βNA])DF-NH2) | 6.85 | 8.15 | 79% | 200 | –
10 | CC(C)(C)OC(=O)N[C@@H](Cc1c[nH]c2ccccc12)C(=O)N[C@@H](CCCCNC(=O)Nc1ccc(Cl)cc1)C(=O)N[C@@H](CC(=O)O)C(=O)N[C@@H](Cc1ccccc1)C(N)=O (Boc-WK([CO-NH(4-Cl-phenyl)])DF-NH2) | – | 8.02 | 91% | – | 7.22
11 | CC(C)(C)OC(=O)N[C@@H](Cc1c[nH]c2ccccc12)C(=O)N[C@@H](CCCCNC(=O)Nc1cccc(Cl)c1)C(=O)N[C@@H](CC(=O)O)C(=O)N[C@@H](Cc1ccccc1)C(N)=O (Boc-WK([CO-NH(3-Cl-phenyl)])DF-NH2) | – | 8.36 | 93% | – | 7.29
12 | COC(=O)c1ccccc1NC(=O)NCCCC[C@H](NC(=O)[C@H](Cc1c[nH]c2ccccc12)NC(=O)OC(C)(C)C)C(=O)N[C@@H](CC(=O)O)C(=O)N[C@@H](Cc1ccccc1)C(N)=O (Boc-WK([CO-2Abz-OMe])DF-NH2) | – | – | – | 91 | 7.47
13 | CC(C)(C)OC(=O)N[C@@H](Cc1c[nH]c2ccccc12)C(=O)N[C@@H](CCCCNC(=O)Nc1ccccc1Br)C(=O)N[C@@H](CC(=O)O)C(=O)N[C@@H](Cc1ccccc1)C(N)=O (Boc-WK([CO-X10])DF-NH2) | – | – | – | – | 8.44
14 | CC(C)(C)OC(=O)N[C@@H](Cc1c[nH]c2ccccc12)C(=O)N[C@@H](CCCCNC(=O)Nc1ccccc1Cl)C(=O)N[C@@H](CC(=O)O)C(=O)N[C@@H](Cc1ccccc1)C(N)=O (Boc-WK([CO-NH(2-ClPh)])DF-NH2) | 8.34 | – | 91% | – | –
15 | Cc1cccc(NC(=O)NCCCC[C@H](NC(=O)[C@H](Cc2c[nH]c3ccccc23)NC(=O)OC(C)(C)C)C(=O)N[C@@H](CC(=O)O)C(=O)N[C@@H](Cc2ccccc2)C(N)=O)c1 (Boc-WK([CO-X5])DF-NH2) | 7.29 | – | 95% | – | –
16 | COc1ccccc1NC(=O)NCCCC[C@H](NC(=O)[C@H](Cc1c[nH]c2ccccc12)NC(=O)OC(C)(C)C)C(=O)N[C@@H](CC(=O)O)C(=O)N[C@@H](Cc1ccccc1)C(N)=O (Boc-WK([CO-X6])DF-NH2) | 8.08 | – | 100% | – | –
17 | Cc1cccc(C)c1NC(=O)NCCCC[C@H](NC(=O)[C@H](Cc1c[nH]c2ccccc12)NC(=O)OC(C)(C)C)C(=O)N[C@@H](CC(=O)O)C(=O)N[C@@H](Cc1ccccc1)C(N)=O (Boc-WK([CO-NH(2,6-Me2-phenyl)])DF-NH2) | 6.04 | – | 40% | – | 6.10
18 | CC(C)(C)OC(=O)N[C@@H](Cc1c[nH]c2ccccc12)C(=O)N[C@@H](CCCCNC(=O)Nc1ccc(C(F)(F)F)cc1)C(=O)N[C@@H](CC(=O)O)C(=O)N[C@@H](Cc1ccccc1)C(N)=O (Boc-WK([CO-NHPh(4-CF3)])DF-NH2) | – | – | – | 5 | 6.77
19 | CC(C)(C)OC(=O)N[C@@H](Cc1c[nH]c2ccccc12)C(=O)N[C@@H](CCCCNC(N)=O)C(=O)N[C@@H](CC(=O)O)C(=O)N[C@@H](Cc1ccccc1)C(N)=O (Boc-W[hCit]DF-NH2) | – | – | – | 0.083 | 4.92
20 | CC(C)(C)OC(=O)N[C@@H](Cc1c[nH]c2ccccc12)C(=O)N[C@@H](CCCC/N=C(\S)Nc1ccc(Cl)cc1)C(=O)N[C@@H](CC(=O)O)C(=O)N[C@@H](Cc1ccccc1)C(N)=O | – | – | – | – | 6.57
21 | CC(C)(C)OC(=O)N[C@@H](Cc1c[nH]c2ccccc12)C(=O)N[C@@H](CCCCNC(=O)Nc1ccccc1C(F)(F)F)C(=O)N[C@@H](CC(=O)O)C(=O)N[C@@H](Cc1ccccc1)C(N)=O (Boc-WK([CO-NH(2-CF3-phenyl)])DF-NH2) | 8.21 | 9.11 | 100% | – | 8.10
22 | CC(C)c1ccccc1NC(=O)NCCCC[C@H](NC(=O)[C@H](Cc1c[nH]c2ccccc12)NC(=O)OC(C)(C)C)C(=O)N[C@@H](CC(=O)O)C(=O)N[C@@H](Cc1ccccc1)C(N)=O (Boc-WK([CO-X2])DF-NH2) | – | 8.36 | 85% | 250 | 7.64
23 | Cc1ccccc1NC(=O)NCCCCC[C@H](NC(=O)[C@H](Cc1c[nH]c2ccccc12)NC(=O)OC(C)(C)C)C(=O)N[C@@H](CC(=O)O)C(=O)N[C@@H](Cc1ccccc1)C(N)=O (Boc-W[hLys]([CO-NH(2-Me-phenyl)])DF-NH2) | – | 7.92 | 83% | – | 7.03
24 | CC(C)(C)OC(=O)N[C@@H](Cc1c[nH]c2ccccc12)C(=O)N[C@@H](CCCC/N=C(\S)Nc1ccccc1Cl)C(=O)N[C@@H](CC(=O)O)C(=O)N[C@@H](Cc1ccccc1)C(N)=O | – | 7.70 | 83% | 29 | 7.00
25 | Cc1ccccc1NC(=O)NCCC[C@H](NC(=O)[C@H](Cc1c[nH]c2ccccc12)NC(=O)OC(C)(C)C)C(=O)N[C@@H](CC(=O)O)C(=O)N[C@@H](Cc1ccccc1)C(N)=O (Boc-W[Orn]([CO-NH(2-Me-phenyl)])DF-NH2) | – | 6.38 | 36% | 23 | 6.19
26 | CC(C)(C)OC(=O)N[C@@H](Cc1c[nH]c2ccccc12)C(=O)N[C@@H](CCCCNC(=O)Nc1ccccc1[N+](=O)[O-])C(=O)N[C@@H](CC(=O)O)C(=O)N[C@@H](Cc1ccccc1)C(N)=O (Boc-WK([CO-X3])DF-NH2) | 7.68 | 8.72 | 100% | – | 7.66
